Compound activity from PubChem BioAssay.
Rows were chosen to be rich in hits. Some 2.2% of all compounds tested hit in one or more screens of this group.
HTRA1 inhibitor: HTRA1 (human) protease inhibition. recombinant HTRA1, FP-rhodamine activity-based probe, fluorescence polarization. inhibition, % at 5.96 µM. Q92743. actives 0.5% (n = 340,000); in the data active = inhibition above about 36%;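 also: 0% = enzyme with DMSO and 100% = wells lacking enzyme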
TCR-CD3 inh: blocks the human TCR-CD3 interaction; TAMRA-labeled TCR probe fluorescence, biochemical; inhibition, % at 9.4 µM; actives 0.37% (n = 360,000); in the data active = inhibition above about 19%;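 also: recombinant mutant TCR 2C K166C tagged with TAMRA read by polarization; 0% = receptor in buffer alone and 100% = receptor with positive control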
LEDGF integ inh: blocks HIV-1 LEDGF/p75-dependent DNA integration | TR-FRET IN-LEDGF/p75 DNA integration, Eu/Cy5 | inhibition, % at 3.7 µM | actives 0.64% (n = 370,000) | AID 743269;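 active = inhibition above the screen-wide mean plus 3 SD, cut at about 13% in these data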;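 also: signal is the Cy5 over europium emission ratio at 671 and 618 nm; 0% = plate median of compound wells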
TDP2 inh: blocks human TDP2 phosphodiesterase activity; recombinant TDP2, T5PNP hydrolysis, p-nitrophenol absorbance 415 nm; O95551; AID 720702; actives 0.34% (n = 370,000); inhibition, % at 12.8 µM;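 active = inhibition above the mean of all tested compounds plus 3 SD, set per campaign, cut at about 25% in these data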;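 also: 0% = DMSO with enzyme and 100% = buffer with substrate but no TDP2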
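Material: recombinant human TDP2; quantity: TDP2 enzyme at 120 nM final; medium: Tris-HCl pH 7.5 with MgCl2; compound: single concentration, 12.8 µM nominal, with 1% DMSO; incubation: 2 h enzyme incubation at 37 °C; signal: epi absorbance; measure: percent inhibition; benchmarks: high control without enzyme, low control DMSO plus TDP2; repeats: singlicate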
SIAE primary: inhibitors of human sialic acid acetylesterase SIAE | SIAE FP-Rh probe binding, fluorescence polarization | inhibition, % at 9.66 µM | actives 0.69% (n = 370,000) | Q9HAT2;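 active = inhibition above a cutoff: mean of compounds within the control limits plus 3 SD of those, cut at about 17% in these data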;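 also: 0% = plate median of compound wells and 100% = probe without SIAE protein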
Target sequence (Q9HAT2 whole entry, looked up): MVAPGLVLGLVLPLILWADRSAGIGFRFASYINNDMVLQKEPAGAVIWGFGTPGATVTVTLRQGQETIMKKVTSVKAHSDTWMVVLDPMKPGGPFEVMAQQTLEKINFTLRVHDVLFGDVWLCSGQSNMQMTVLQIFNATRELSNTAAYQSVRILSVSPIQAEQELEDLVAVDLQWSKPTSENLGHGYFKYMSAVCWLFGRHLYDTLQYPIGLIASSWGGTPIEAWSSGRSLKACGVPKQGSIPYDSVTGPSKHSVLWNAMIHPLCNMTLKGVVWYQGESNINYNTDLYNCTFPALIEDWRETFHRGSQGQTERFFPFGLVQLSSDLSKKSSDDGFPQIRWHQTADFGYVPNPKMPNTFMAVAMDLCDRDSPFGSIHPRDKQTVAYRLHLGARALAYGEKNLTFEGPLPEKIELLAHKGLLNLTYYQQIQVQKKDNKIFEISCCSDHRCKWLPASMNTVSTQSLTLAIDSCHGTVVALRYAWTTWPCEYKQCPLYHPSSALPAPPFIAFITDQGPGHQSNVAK
ABHD4 inh: inhibits mouse alpha/beta hydrolase domain 4. Q8VD66. purified mABHD4, FP-Rh probe fluorescence polarization. inhibition, % at 8.92 µM. actives 0.54% (n = 370,000). AID 720543;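 active = inhibition exceeding the mean over every tested compound plus 3 SD, cut at about 30% in these data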;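 also: 0% = plate median of compound wells and 100% = S159A mutant with DMSO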
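Test system: mABHD4 protein; Read-out basis: % inhibition; Incubation: 45 min + 60 min at 25 °C; Repeats: single replicate; Technique: fluorescence polarization with parallel and perpendicular emission, 525/598 nm; Compound: 8.92 µM, single dose; Benchmarks: full inhibition S159A mutant plus DMSO, zero as sample-well median.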
TDP2 confirm: confirmation of human TDP2 inhibitors. recombinant human TDP2, absorbance read-out. shares compounds with TDP2 inh. inhibition, % at 12.8 µM. AID 743263. actives 22% (n = 1,100); in the data active = inhibition above about 25%;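 also: 0% = vehicle with enzyme and 100% = no enzyme buffer only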
Numbers without * were called inactive; . = no result shown.

SMILES	HTRA1 inhibitor	TCR-CD3 inh	LEDGF integ inh	TDP2 inh	SIAE primary	ABHD4 inh	TDP2 confirm
COc1ccc(-c2csc(NCc3ccco3)n2)cc1C	-7	.	.	.	.	.	.
COc1ccc(CCn2c(N)c(C(=O)NCc3ccco3)c3nc4ccccc4nc32)cc1OC	-21	2	-3	25*	-1	-2	26*
COc1ccc(-n2ccnc(SCC(=O)NC3CCCC3)c2=O)cc1	-3	3	2	-1	3	7	.
CCCC(=O)Nc1cc(OC)c(NC(=S)Nc2ccc(CC)cc2)cc1OC	2	7	4	26*	10	28	4
COc1cc(C2C(C#N)=C(N)Oc3n[nH]c(-c4cccnc4)c32)cc(Br)c1O (configuration not stated)	3	-4	7	31*	2	6	-4
NC(Cc1ccccc1)c1csc(Nc2ccc(C(F)(F)F)cn2)n1 (configuration not stated)	.	-5	10	4	-1	13	.
S=C(Nc1ccc(Cl)cc1)Nc1cccc2cnccc12	5	2	4	35*	13	17	31*
O=c1[nH]c(Nc2ccccc2)cc2ccccc12	10	-4	37*	69*	-1	9	66*
CC1CCN(C(=O)Cn2c(SCC(=O)Nc3nccs3)nc3ccccc32)CC1	1	0	2	30*	-2	0	6
Cc1ccccc1C(=O)NC1CCCCN(Cc2cccc(C(F)(F)F)c2)C1=O (configuration not stated)	.	.	-2	1	2	-6	.
Nc1nc(SCC(=O)N2N=C3/C(=C\c4ccco4)CCCC3C2c2ccco2)n[nH]1 (configuration not stated)	-5	5	2	-10	-1	6	.
CCN(CC)CCN1C(=O)C(=O)/C(=C(/O)c2ccc(C)cc2)C1c1cccnc1 (configuration not stated)	0	5	4	32*	0	3	6
CCOc1ccc2[nH]c3c(NCCO)ncnc3c2c1	4	-2	-8	27*	11	8	3
COCc1[nH]nc2c1C(c1ccc(F)cc1)N(c1ccc(OC)cc1)C2=O (configuration not stated)	.	3	1	-9	0	4	.
CC(=O)Oc1c(/C=C(\C#N)C(N)=O)[nH]c2ccccc12	7	6	8	32*	3	17	-1
Cc1cccc(NC(=S)Nc2cccc3ccccc23)c1	-4	-1	8	25*	17	22	-2
C=CCOc1cccc(C2C(C(=O)c3ccco3)=C(O)C(=O)N2CCN2CCOCC2)c1 (configuration not stated)	6	-3	10	41*	-5	27	-7
CSC(=Cc1ccc(C(=O)c2ccc(C)cc2)n1C)S(C)=O (configuration not stated)	.	-1	-1	7	2	-4	.
Cc1ccccc1-n1ncc2c1CC(C)(C)CC2NC(=O)CCn1cncn1 (configuration not stated)	6	-2	2	82*	10	1	5
COc1ccc(S(=O)(=O)Nc2ccc(O)c(Sc3ncn[nH]3)c2)cc1	2	-6	-3	4	2	7	.
CC1(C(=O)N2CCC(Oc3cccnc3)CC2)CC1	.	.	5	-5	-1	-3	.
Nc1nc2c(ncn2[C@@H]2O[C@H](C(=O)NCCCc3ccccc3)[C@@H](O)[C@H]2O)c(=O)[nH]1	.	2	-2	4	3	-3	.
Cc1cc(N2CCN(C(=O)OC(C)(C)C)C[C@@H]2C)ccc1N1CCN(Cc2ccccc2)[C@H](C)C1	.	12	8	-18	-13	0	.
O=C(NNC(=S)NC(=O)c1ccccc1)c1cccc([N+](=O)[O-])c1	8	-2	-3	-4	-1	5	.
COc1cc(C2Nc3ccccc3C(=O)N2c2ccccc2)ccc1O (configuration not stated)	-5	0	6	29*	5	8	5
SMILES	HTRA1 inhibitor	TCR-CD3 inh	LEDGF integ inh	TDP2 inh	SIAE primary	ABHD4 inh	TDP2 confirm
COc1ccc(OC)c(Nc2nnc(C)c(=O)[nH]2)c1	.	0	-4	-6	12	-2	.
Cc1cc(N2CCN(C(=O)OC(C)(C)C)C[C@H]2C)ccc1N1CCN(Cc2ccccc2)[C@@H](C)C1	.	7	-2	1	11	7	.
O=C(Nc1c(-c2ccccc2)[nH][nH]c1=O)c1ccccc1	.	-6	8	35*	5	-1	9
O=C(COC(=O)c1ccc(Br)o1)Nc1ncc([N+](=O)[O-])s1	17	-5	6	-2	-8	23	.
Cc1ccc(NCc2ccccc2OCc2ccccc2F)cc1	-9	-2	-5	-2	-2	0	.
CC(Sc1nc2ccccc2c(=O)n1CC1CCCO1)C(=O)N(C)c1ccccc1 (configuration not stated)	8	4	1	1	3	2	.
COc1ccc(OC)c(C(c2c(C)[nH][nH]c2=O)c2c(C)[nH][nH]c2=O)c1	3	-6	0	50*	3	3	8
CC1(C)Cc2ccccc2C2=NNC(=O)C2=N1	-4	2	8	28*	3	-2	34*
COc1ccc(CN2CCCC(C(=O)N3CCCC3)C2)c(OC)c1 (configuration not stated)	3	0	2	31*	10	6	6
COc1cc(C2C(C#N)=C(N)Oc3n[nH]c(-c4cccnc4)c32)ccc1OCC(N)=O (configuration not stated)	2	3	9	52*	4	6	-3
Cc1ccccc1NC(=O)CN1CCN(C)CC1	11	8	5	36*	9	12	5
CCCCOC(=O)CCN1C(=O)/C(=C/c2ccccc2)SC1=S	.	.	-2	0	-4	-4	.
O=C(Cc1ccccc1[N+](=O)[O-])NCC1(c2cccc3c2OCO3)OCCO1	6	-2	3	27*	7	-3	5
Cc1[nH][nH]c(=O)c1C(c1ccc(-c2cccc(C(=O)O)c2)o1)c1c(C)[nH][nH]c1=O	1	11	13	63*	10	9	31*
O=C(Nc1c(-c2ccc(Cl)cc2)[nH][nH]c1=O)c1ccc(Br)cc1	.	7	7	38*	-2	0	14
COCCCNC(=S)N/N=C/c1ccc(O)cc1	-4	2	0	9	5	5	.
